In the library only some 1.8% were active in any assay of this set; here they are far more common.
CHRM5 agonist: CHRM5 agonism in calcium assay | P08912 | CHO-K1 hM5 cells, Fluo-8 calcium fluorescence; 0% DMSO wells, 100% maximal acetylcholine response | activation, % at 3 µM | 360,000 compounds, 0.19% hits;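 active = activation above the run's mean over test compounds plus 3 SD, cut at about 23% in these data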;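 note: signal is peak over basal fluorescence ratio across the kinetic read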
CHRM5 PAM: CHRM5 positive allosteric modulation | activation, % at 3 µM | P08912 | AID 624038 | CHO-K1 hM5, Fluo-8 calcium, ACh EC20 PAM; 0% = ACh EC20, 100% = ACh EC100 | 360,000 compounds, 0.3% hits;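 active = activation above the run cutoff, the mean activation of all test compounds plus 3 SD, cut at about 18% in these data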
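System: CHO-K1 hM5 cells. Reagent: acetylcholine, EC20 level. Compound dosing: single dose, 3 µM nominal final test concentration. Timing: Post-acetylcholine fluorescence recording 140 s. Detection: Fluo-8 calcium fluorescence. Read-out: % activation, ACh-normalized. Benchmarks: ACh EC20 and EC100 wells. Repeats: singlicate, one well per test compound.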
CHRM5 antagonist: blocks acetylcholine activation of human M5 receptor; P08912; CHO-hM5 cells, Fluo-8 calcium fluorescence, ACh EC80; inhibition, % at 3 µM; 360,000 compounds, 0.59% hits;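 active = inhibition above a per-plate cutoff, the mean of that plate's test compounds plus 3 SD, cut at about 27% in these data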;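 note: 0% = acetylcholine EC80 with DMSO and 100% = DMSO without agonist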
CHRM4 PAM: CHRM4 positive allosteric modulation; P08173; 360,000 compounds, 0.4% hits; activation, % at 3 µM; CHO-K1 hM4/Gqi5, Fluo-8 calcium fluorescence, ACh EC20; 0% = ACh EC20, 100% = maximal ACh; AID 624126;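 active = activation above its plate's cutoff, the mean activation of sample wells plus 3 SD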
Target sequence (P08173 whole entry, looked up): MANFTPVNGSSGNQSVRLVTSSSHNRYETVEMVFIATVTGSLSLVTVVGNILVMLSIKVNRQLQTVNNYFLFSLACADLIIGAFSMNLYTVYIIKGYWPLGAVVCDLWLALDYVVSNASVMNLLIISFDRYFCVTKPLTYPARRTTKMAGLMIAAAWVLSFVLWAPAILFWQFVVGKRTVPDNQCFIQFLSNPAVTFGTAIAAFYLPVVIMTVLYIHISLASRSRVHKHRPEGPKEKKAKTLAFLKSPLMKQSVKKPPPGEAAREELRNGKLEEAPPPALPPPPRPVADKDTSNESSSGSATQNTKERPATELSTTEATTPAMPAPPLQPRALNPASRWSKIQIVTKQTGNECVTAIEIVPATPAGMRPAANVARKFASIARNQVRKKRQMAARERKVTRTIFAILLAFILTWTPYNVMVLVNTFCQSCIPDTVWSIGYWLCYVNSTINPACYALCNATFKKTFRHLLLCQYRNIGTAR
M4 antag: antagonists of human muscarinic M4 receptor (CHRM4); P08173; CHO-hM4 cells, ACh EC80, Fluo-8 calcium fluorescence; inhibition, % at 3 µM; 360,000 compounds, 0.73% hits; AID 624125;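 active = inhibition above its plate's cutoff, the mean inhibition of sample wells plus 3 SD, cut at about 27% in these data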;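 note: 0% = acetylcholine EC80 with DMSO and 100% = DMSO without agonist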
M4 ag: agonists of human muscarinic M4 receptor (CHRM4). P08173. CHO-K1 hM4/Gqi5, Fluo-8 calcium fluorescence; vehicle 0%, full acetylcholine response 100%. activation, % at 3 µM. 360,000 compounds, 0.14% hits. AID 624127;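 active = activation above the run mean over all test wells plus 3 SD, cut at about 32% in these data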;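 note: peak over basal fluorescence ratio per well then scaled between controls; 0% = DMSO wells and 100% = acetylcholine at EC100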
* = called active by the depositor.

SMILES | CHRM5 agonist | CHRM5 PAM | CHRM5 antagonist | CHRM4 PAM | M4 antag | M4 ag
COCCn1c(=NC(=O)/C=C/c2cccs2)sc2cc(NC(C)=O)ccc21 | 2 | -3 | 7 | 21* | -1 | 4
Cn1c(=O)cc(OCCCC(=O)Nc2cccnc2)c2ccccc21 | -2 | 13 | 3 | 21 | 37* | 2
Cc1cc(C)c(C#N)c(SCC(=O)c2ccccc2)n1 | -7 | -7 | 8 | 26* | -4 | 3
Cc1ccc(C(=O)N2CCN(c3ccccn3)CC2)cc1C | 2 | 1 | 11 | 15* | -4 | 2
O=C(Nc1ccc(F)cc1)Nc1cc(OCC(F)(F)F)cc(OCC(F)(F)F)c1 | 8 | -18 | 30* | -13 | 19 | 12
O=C(Oc1cccc2c(OC(=O)N3CCOCC3)cccc12)N1CCOCC1 | 1 | 8 | -6 | 8 | 14 | 0
COc1ccc(S(=O)(=O)N2CCC(C(=O)N[C@@H](C)C(=O)NC3CCCC3)CC2)cc1 | 2 | 32* | 19 | 2 | 0 | 1
CCCCCCCCCCOC(=O)Cn1c(COc2cccc(C)c2)[n+](C)c2ccccc21 | -25 | -20 | 19 | -13 | 38* | 0
COc1nc(C)ccc1-c1noc(-c2ccco2)n1 | -1 | 1 | -5 | 0 | 4 | -2
Cc1ccc(CNC(=O)CNC(=S)N(Cc2ccccc2)Cc2ccccc2F)cc1 | -1 | 0 | 6 | 0 | -4 | 0
O=C1C=CC(=Nc2ccc3c(c2)Cc2cc(F)ccc2-3)O1 | -8 | 13 | -1 | 3 | 11 | 2
CCCN(CCC)C(=O)c1ccc2c(c1)S(=O)(=O)c1ccccc1C2=O | -6 | -9 | 30* | 0 | 2 | 3
Cc1ccccc1S(=O)(=O)NC(=O)C1(C)CCN1C(=O)CC1CCCC1 (stereo not given) | 1 | -1 | 3 | 6 | -7 | 1
Cc1c(C(=O)Nc2ccc3c(c2)OCCO3)oc2ccc(Br)cc12 | -3 | 4 | 2 | 23* | -10 | 1
CCc1nc2ccc(C(=O)Nc3cccc(NS(C)(=O)=O)c3)cn2c1N(C)CCCc1ccccc1 | -2 | -8 | 3 | -13 | 54* | 7
Clc1cccc(Oc2cnc3ccccc3n2)c1 | 1 | 8 | 0 | 30* | 3 | -1
Cc1ccc(NC(=O)CSCC(=O)Nc2cccc(S(=O)(=O)N3CCCCCC3)c2)cc1 | -1 | -16 | 4 | 0 | -12 | 4
CCc1ccc2c(c1)cc(CN(C(=S)Nc1ccccc1)C1CC1)c1nnnn12 | -2 | 3 | 4 | 32* | -15 | 0
C[C@@H]1[C@H](O)C[C@@]23COC(=O)C2=CCC[C@@H]3[C@@]1(C)CC/C(=C/CO)CO | 3 | 2 | 0 | 5 | -14 | 1
COC(=O)C(Cc1ccc(OC(=O)c2ccc(Cl)cc2)cc1)N1Cc2ccccc2C1=O (stereo not given) | -2 | -25 | 30* | -13 | 28* | 10
CCc1c(C)nc2ncnn2c1NCCc1ccc(OC)c(OC)c1 | 1 | -6 | 13 | -2 | -2 | 3
O=C1NC[C@@H](CCCCN2C[C@H](Cc3ccccc3)N(Cc3ccccc3)C(=O)C2=O)N(CC2CCCCC2)C1=O | 1 | 0 | 2 | 4 | 1 | 0
COc1ccc(NC(=O)C(C)Oc2ccc(/C(C)=N\O)cc2)cc1 (stereo not given) | 27* | -18 | -2 | -1 | -13 | 9
O=C1CCCN1CCCNc1nc(NCc2ccccc2)nc2ccsc12 | 85* | -22 | 90* | -15 | 96* | 145*
CCOC(=O)N1CCN(C(=O)c2ccc(CS(=O)(=O)c3ccccc3OC)o2)CC1 | -1 | 1 | 3 | 0 | -10 | 2
SMILES | CHRM5 agonist | CHRM5 PAM | CHRM5 antagonist | CHRM4 PAM | M4 antag | M4 ag
O=S(=O)(c1ccc(Cl)nc1)N(Cc1ccccc1)Cc1ccccc1 | -5 | -11 | 14 | -30 | 33* | -2
CCC(=O)N1CCN(c2nc3ccccc3s2)CC1 | 4 | -4 | -1 | 4 | -4 | 4
CC1CCCN(S(=O)(=O)c2ccc(Cl)s2)C1 (stereo not given) | -5 | 19* | 6 | 1 | -22 | -1
CCOC(=O)N1CCN(C(=O)c2ccc3c(=O)n(CCC4=CCCCC4)c(=O)[nH]c3c2)CC1 | -4 | -8 | 6 | -24 | 39* | 2
CSC(=Nc1ccccc1)N=C(SCc1ccccc1)N(C)C | -5 | -5 | 16 | -12 | 46* | 14
Cc1cc(C)nc(SCC(=O)N(C)CC(=O)Nc2c(Cl)cccc2Cl)n1 | 0 | 9 | -5 | 4 | -4 | 1
CCN(CC)C(=O)C1CCCN(C(=O)c2cc(COc3ccc4ncccc4c3)on2)C1 (stereo not given) | 3 | -16 | 8 | -10 | -12 | 18
Cc1ccc(NC(=O)[C@H](C)NC(=O)C2CCN(C(=O)[C@@H](NC(=O)OC(C)(C)C)C(C)C)CC2)cc1 | -5 | 0 | -2 | 17* | -1 | -1
Cc1cccc(C)c1-n1nnnc1C(c1cccs1)N1CCN(C/C=C/c2ccccc2)CC1 (stereo not given) | -8 | -22 | 29* | -12 | 8 | 0
Cc1ccc(NC(=O)CSc2nnc(NC(=O)c3ccco3)s2)cc1 | -4 | 4 | -4 | 10 | -20 | 1
Nc1nc(Nc2ccccc2F)sc1C(=O)c1ccccc1 | 28* | 6 | -6 | 2 | -2 | 1
Cc1ccc(C)c(CN2C(=O)CSc3ccc(C(=O)NCCN4CCOCC4)cc32)c1 | -5 | -4 | 3 | 1 | 4 | 2
COc1ccc(-n2cc(CNCc3cccnc3)c(-c3cccc(F)c3)n2)cc1 | 0 | 1 | 7 | 4 | -6 | 5
CCN(CC)CCOC(=O)C1(c2ccccc2)CCCC1 | -6 | -16 | 99* | -35 | 98* | 2
COc1ccc(COC(=O)C2CCN(C(=O)c3ccc(Cl)cc3)CC2)cc1F | 5 | -8 | 12 | 0 | -21 | 9
COc1ccccc1C1(O)C(=O)Nc2ccccc21 (stereo not given) | -3 | 3 | 3 | 15* | -13 | 2
N#Cc1ccccc1OCCCN1CCC(C(O)(c2ccccc2)c2ccccc2)CC1 | -3 | -20 | 11 | -13 | 27* | 14
CC(C)C[C@H](N)C(=O)N1CCC(C(=O)N[C@H](C(=O)NC(C)c2ccccc2)C(C)C)CC1 (stereo not given in full) | 2 | 2 | -1 | 5 | -3 | 0
CC(C)(C)c1ccc(NC(=O)c2cc[n+]([O-])cc2)cc1 | -2 | 0 | 17 | 1 | 0 | 1

Bioassay records deposited in PubChem BioAssay by The Scripps Research Institute Molecular Screening Center.
